Measurements: ChEMBL document CHEMBL1139371, “Total synthesis and biological evaluation of tubulysin U, tubulysin V, and their analogues” (J Med Chem, 2009)
pIC50: −log10 of the molar value.

Assays:
MCF7 = test: Antiproliferative activity against human MCF7 cells after 4 days by SRB assay; type: functional, cell-based; conditions: MCF7, 96 h
Method in brief: (§1)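 Compounds were tested as HCl salts and dosed from DMSO. Cells were 1A9 ovarian and MCF-7 breast cancer lines. IC50 is the mean of two independent determinations.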

[1] = Inhibition of tubulin polymerization
1A9 = test: Antiproliferative activity against human 1A9 cells after 4 days by SRB assay; type: functional, cell-based; conditions: 1A9, 96 h; method in brief: as §1
[2] = Anticancer activity against human KBV1 cells expressing P-gp; type: functional, cell-based; conditions: KB-V1

Compound | pIC50 (MCF7) | pIC50 [1] | pIC50 (1A9) | pIC50 [2]
CC[C@H](C)[C@H](NC(=O)[C@@H](C)N(C)C)C(=O)N[C@H](CC(=O)c1nc(C(=O)N[C@@H](Cc2ccccc2)CC(C)(C)C(=O)O)cs1)C(C)C | 4.91 | 5.07 | 4.85 | –
CC[C@H](C)[C@H](NC(=O)[C@@H](C)N(C)C)C(=O)N[C@H](CC(=O)c1nc(C(=O)N[C@@H](Cc2ccccc2)C[C@H](C)C(=O)O)cs1)C(C)C | – | 5.44 | < 4.30 | –
CC[C@H](C)[C@H](NC(=O)[C@H]1CCCCN1C)C(=O)N[C@H](C[C@H](O)c1nc(C(=O)N[C@@H](Cc2ccccc2)C[C@H](C)C(=O)O)cs1)C(C)C | 5.09 | 5.89 | 5.29 | –
CC[C@H](C)[C@H](NC(=O)[C@@H](C)N(C)C)C(=O)NC(CC(=O)c1nc(C(=O)N[C@H](CCC(=O)O)Cc2ccccc2)cs1)C(C)C (single isomer, unassigned) | 6.77 | 4.90 | 6.52 | –
CN[C@H](C(=O)N[C@H](C(=O)N(C)[C@H](/C=C(\C)C(=O)O)C(C)C)C(C)(C)C)C(C)(C)c1ccccc1 [TALTOBULIN] | 9.82 | 6.15 | 9.70 | –
CC[C@H](C)[C@H](NC(=O)[C@H]1CCCCN1C)C(=O)N(COC(=O)CC(C)C)[C@H](C[C@@H](OC(C)=O)c1nc(C(=O)N[C@@H](Cc2ccccc2)C[C@H](C)C(=O)O)cs1)C(C)C [TUBULYSIN D] | – | – | – | 9.51
CC[C@H](C)[C@H](NC(=O)[C@H]1CCCCN1C)C(=O)N[C@H](C[C@@H](OC(C)=O)c1nc(C(=O)N[C@@H](Cc2ccccc2)C[C@H](C)C(=O)O)cs1)C(C)C [TUBULYSIN U] | 9.40 | 5.72 | 9.19 | –
CC[C@H](C)[C@H](NC(=O)[C@H]1CCCCN1C)C(=O)N[C@H](C[C@@H](O)c1nc(C(=O)N[C@@H](Cc2ccccc2)C[C@H](C)C(=O)O)cs1)C(C)C [TUBULYSIN V] | 6.62 | 5.96 | 6.92 | –
